Screens deposited in PubChem by Johns Hopkins Ion Channel Center.
This is a sample that favours compounds with a hit; in the whole collection about 3.7% have one here.
Kir21 inh – inhibitors of mouse Kir2.1 inward-rectifier potassium channel | P35561 | HEK293-Kir2.1, FluxOR thallium flux fluorescence; hits give low values | B-score at 10 µM | 0.85% of 310,000 active | AID 1672;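 active = fluorescence ratio B-score at or below minus 3 SD of library scores, with starting-brightness B-score within 2 SD, cut at about -4.2 in these data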;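 note: channel flux triggered by added potassium and thallium sulfate stimulus; B-score of peak minus minimum fluorescence over baseline after thallium stimulus; more negative B-score means stronger Kir2.1 block with less thallium influx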
KCNK9 inh – inhibitors of human KCNK9 two-pore domain potassium channel. Q9NPC2. HEK293 KCNK9, FluxOR thallium flux fluorescence; hits give low values. B-score at 10 µM. 1.2% of 310,000 active. AID 488922;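 active = ratio B-score over 3 SD below the library mean, with starting fluorescence within 5 SD of its mean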;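 note: negative B-score means less thallium flux so channel inhibition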
KCNK3 block – human KCNK3 channel inhibition, primary screen. O14649. B-score at 10 µM. CHO-KCNK3 thallium flux, FluxOR fluorescence; hits give low values. 0.84% of 340,000 active;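 active = B-score under library mean minus 4 SD, starting fluorescence ratio at most library mean plus 5 SD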;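 note: more negative B-score means stronger inhibition of thallium flux through KCNK3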
KCNQ1 pot – potentiators or activators of human KCNQ1 potassium channel. P51787. CHO-K1 KCNQ1, thallium flux FluxOR fluorescence; hits give high values. B-score at 10 µM. 0.35% of 310,000 active;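 active = fluorescence ratio B-score, a plate-corrected score, at least three library SD, with initial intensity B-score within 5 SD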
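Assay system: CHO-K1 cells stably expressing KCNQ1. Medium: assay buffer for compound exposure, DMSO matched across wells. Timing: 37 °C overnight plating, 90-min dark dye load, 20-min compound pretreatment. Signal: kinetic FluxOR fluorescence, 10 s baseline plus 110 s post-stimulus.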
KCNQ1 inh – human KCNQ1 channel inhibition; B-score at 10 µM; 1.3% of 310,000 active; CHO-K1 KCNQ1, FluxOR thallium flux fluorescence; hits give high values; P51787;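 active = compounds whose thallium flux B-score, printed positive for inhibition, exceeds three library SD while starting fluorescence stays within three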;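 note: channel opened by potassium depolarization with thallium stimulus after 20 min compound exposure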
hERG rescue – hERG (human) protection from proarrhythmic block | Q12809 | CHO-hERG, FluxOR thallium flux, dofetilide IC70 present | activation (rescue from dofetilide block), less the hit threshold, % at 10 µM | 0.51% of 310,000 active;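 active = activation above the mean of controls blocked by dofetilide plus 5 SD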;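 note: thallium influx through hERG after potassium depolarization seen as dye fluorescence rise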
Target sequence (Q12809 whole entry, looked up): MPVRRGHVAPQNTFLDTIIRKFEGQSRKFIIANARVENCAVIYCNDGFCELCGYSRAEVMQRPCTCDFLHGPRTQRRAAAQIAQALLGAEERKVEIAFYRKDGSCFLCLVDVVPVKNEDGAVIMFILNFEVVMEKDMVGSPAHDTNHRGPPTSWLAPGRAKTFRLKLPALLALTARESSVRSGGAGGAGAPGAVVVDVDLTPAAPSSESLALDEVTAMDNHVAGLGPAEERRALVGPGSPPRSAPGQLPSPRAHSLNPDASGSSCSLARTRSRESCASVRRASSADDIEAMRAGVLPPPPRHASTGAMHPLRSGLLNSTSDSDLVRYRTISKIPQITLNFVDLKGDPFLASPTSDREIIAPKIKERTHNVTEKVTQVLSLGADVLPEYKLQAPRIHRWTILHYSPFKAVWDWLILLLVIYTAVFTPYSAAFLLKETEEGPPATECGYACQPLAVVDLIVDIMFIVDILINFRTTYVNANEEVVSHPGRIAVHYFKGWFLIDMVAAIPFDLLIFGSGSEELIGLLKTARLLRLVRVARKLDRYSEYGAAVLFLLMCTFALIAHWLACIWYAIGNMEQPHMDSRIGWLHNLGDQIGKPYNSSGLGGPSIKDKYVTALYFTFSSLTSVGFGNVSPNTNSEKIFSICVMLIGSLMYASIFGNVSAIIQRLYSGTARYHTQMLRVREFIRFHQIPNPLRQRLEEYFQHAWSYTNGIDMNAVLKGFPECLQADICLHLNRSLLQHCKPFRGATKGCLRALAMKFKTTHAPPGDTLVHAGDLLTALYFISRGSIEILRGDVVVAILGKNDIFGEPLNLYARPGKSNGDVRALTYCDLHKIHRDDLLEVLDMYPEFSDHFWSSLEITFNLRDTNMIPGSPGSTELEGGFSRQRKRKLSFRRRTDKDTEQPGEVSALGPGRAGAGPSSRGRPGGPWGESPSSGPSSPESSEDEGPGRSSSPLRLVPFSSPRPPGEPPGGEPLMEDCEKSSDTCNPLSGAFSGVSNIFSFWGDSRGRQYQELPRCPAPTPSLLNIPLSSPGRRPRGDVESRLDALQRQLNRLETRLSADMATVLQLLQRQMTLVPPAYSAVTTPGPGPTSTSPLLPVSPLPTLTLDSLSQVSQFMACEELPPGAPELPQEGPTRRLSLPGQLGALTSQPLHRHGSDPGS
The depositor's hits bear a star; i = inactive; x = not tested or not shown.

SMILES	Kir21 inh	KCNK9 inh	KCNK3 block	KCNQ1 pot	KCNQ1 inh	hERG rescue
COc1ccc(NC(=S)N/N=C/c2cccn2Cc2ccc(F)cc2Cl)cc1	0.93	i	i	i	i	-5
O=C(CN1CCN(C(=O)c2ccco2)CC1)Nc1cccc([N+](=O)[O-])c1	-0.01	i	i	i	i	-14
Cc1cc(C)c(C)c(S(=O)(=O)N2CCSCC2)c1C	-4.5*	i	i	i	i	-5
Cc1cc(NC(=O)CCSc2nc(-c3ccco3)cc(C(F)(F)F)n2)n(-c2ccccc2)n1	-0.06	i	i	i	i	-13
CCOC(=O)c1c(NC(=O)CN2CCN(C(=O)c3ccco3)CC2)sc(C)c1C	1.5	i	i	i	i	-2
CCCn1nc(C(=O)Nc2nnc(CC)s2)c2ccccc2c1=O	0.02	i	i	i	i	-18
Cn1nc(C(F)(F)F)cc1-c1ccc(/C=C(\C#N)C(=O)c2ccccc2)s1	0.03	i	i	i	8*	-4
C#CCn1c(S(=O)(=O)Cc2ccccc2Cl)nc(-c2ccccc2)c1-c1ccccc1	-0.14	i	i	i	i	-9
Cc1ccccc1C(=O)Nc1nc(=S)ss1	-0.05	i	i	9*	i	20*
CCOC(=O)c1c(-c2ccccc2)csc1NC(=O)C(C)NCc1ccco1 (centres undefined)	-0.86	i	i	i	7*	-13
COc1ccc(N(CCCN2C(=O)c3cccc4cccc(c34)C2=O)C(=O)c2ccncc2)cc1	-1.3	i	i	i	i	-12
COC(=O)[C@@H]1CCCN1C(=O)[C@@H](NC(=O)OC(C)(C)C)C(C)C	2	i	i	i	i	-1
COC(=O)c1cc(=O)n(CCc2ccc(OC)cc2)c(=Nc2ccc(F)c(Cl)c2)s1	-0.75	i	i	i	i	-12
O=C(Nc1ccc(Nc2ccncc2)cc1)c1ccc(Nc2ccnc3ccc([N+](=O)[O-])cc23)cc1[N+](=O)[O-]	3.1	i	i	i	i	13*
O=C(NN1C(=O)/C(=C/c2ccc(O)c([N+](=O)[O-])c2)SC1=S)c1ccccc1Cl	1.1	i	i	i	7*	-12
Cc1cccc(N2CCN(S(=O)(=O)c3ccc4c(c3)CC(C)N4C(=O)C3CC3)CC2)c1C (centres undefined)	0.54	i	i	i	6*	-7
COc1cccc(Oc2ccc(C(F)(F)F)cc2NC(=O)C2=COCCO2)c1	1.1	i	i	i	10*	-8
c1ccc(-c2noc(CN3CCN(c4ccccc4)CC3)n2)cc1	0.32	i	i	i	i	-10
CCn1c(=O)c(C(=O)NNS(=O)(=O)c2ccc(Cl)cc2)c(O)c2ccccc21	-1.5	i	i	i	6*	-14
Cc1cc(=O)n(-c2ccc(Cl)cc2)c(=O)[nH]1	1.1	i	i	i	i	-2
COC(=O)c1cc(NC(=O)c2cccc(C(F)(F)F)c2)c(=O)oc1C/C=N/OCc1cccc(Cl)c1Cl	1.1	i	-11*	i	i	-12
FC(F)C(F)(F)C(F)(F)C(F)(F)c1cc(-c2ccccc2)n[nH]1	1.5	-7.8*	i	i	i	-19
CCOC(=O)c1cc(C)sc1NC(=O)CN1CCN(C(=O)c2ccco2)CC1	-0.17	i	i	9*	i	-4
OC(CNCc1cccc(Br)c1)c1ccccc1 (centres undefined)	-4.3*	i	i	i	i	-11
Cc1cc(C)nc(Sc2ccc(/C=C(\C#N)C(=O)Nc3ccccc3)o2)n1	-0.62	i	i	i	i	2
SMILES	Kir21 inh	KCNK9 inh	KCNK3 block	KCNQ1 pot	KCNQ1 inh	hERG rescue
c1ccc(-c2nnsc2Sc2ccccn2)cc1	-0.3	i	i	i	i	-3
Cc1nn(-c2ccccc2)c(Cl)c1CN(C(=O)CCl)c1ccc(Cl)cc1	-3.6	i	i	i	i	-8
CN(C)c1ccc(CNCCC(Cc2ccccc2)c2ccco2)cc1 (centres undefined)	-4.7*	i	i	i	i	-20
C/C(=N\OCC(=O)OC(C)C(=O)Nc1ccc(C)c(S(=O)(=O)N2CCOCC2)c1)c1ccc2c(c1)OCO2 (centres undefined)	x	x	i	x	x	x
c1coc(C2Nc3cccc4cccc(c34)N2)c1	0.39	i	x	i	i	-12
C=CC(C)(C)c1c(O)c(CC=C(C)C)c(O)c2c(=O)c3ccc(O)c(O)c3oc12	1.6	i	i	i	6*	-9
O=C1ON=C(c2ccccc2)/C1=C/c1ccc(O)c(O)c1	-5.2*	i	i	i	i	-16
COc1ccc(-c2cc(N)n(S(=O)(=O)c3c(F)c(F)c(F)c(F)c3F)n2)cc1OC	-3.3	i	-11*	8*	i	-36
S=c1nc[nH]c2c1cnn2-c1ccccc1	-1.1	i	i	19*	i	1
CC(CCc1ccccc1)NC(=O)Cc1ccccc1 (centres undefined)	-1.9	i	i	i	i	-8
Cc1ccc(C)c(NC(=S)N2CCN(c3cccc(C(F)(F)F)c3)CC2)c1	0.01	i	i	i	i	-4
COC(=O)[C@@H]1C[C@@]2(O)[C@@H](O)[C@@H](O)[C@@H](O)C[C@H]2N1C/C=C/c1ccccc1	-2.8	i	i	i	i	-10
CCOC(=O)c1c(-c2ccc(Cl)cc2)csc1NC(=O)CNCc1ccco1	-0.48	i	i	i	i	-13
Oc1c(Br)cc(Br)cc1/C=N/n1c(-c2ccccc2)n[nH]c1=S	0.41	i	i	12*	i	-18
O=C(COC(=O)/C=C/c1ccc2c(c1)OCO2)NC1CC1	1.6	i	i	i	i	5.4*
Cc1ccccc1NCN1C(=O)C2CCC(C)(C1=O)C2(C)C (centres undefined)	-0.39	i	i	i	i	-7
COc1cccc(SCc2noc(C(=O)NCC3CC3)c2C(=O)NCC2CC2)c1	-0.73	i	i	i	i	-8
CC(C)COC(=O)/C(C#N)=C/c1c[nH]c2ccccc12	0.07	-7.3*	i	i	i	-3
CC(C)(Oc1ccc(F)cc1)C(=O)OCC(=O)c1ccc(S(C)(=O)=O)cc1	x	x	i	x	x	x
COc1nc(Nc2ccc([N+](=O)[O-])cc2)nc(NC2CCCCC2)n1	0.93	-7.1*	i	i	i	-7
